Test results as given in ChEMBL document CHEMBL1154322, “Optimization of the antitumor efficacy of a synthetic mitochondrial toxin by increasing the residence time in the cytosol” (J Med Chem, 2009).
pIC50: −log10 of the molar value. Activity calls are given as the source filed them. The calls are words filed in the database; no cut-off is given here.

Experiments:
[1] = Drug accumulation in BAEC in presence of MRP1/2 inhibitor Reversan by inductively coupled plasma spectrometry relative to untreated control; type: ADME, Bos taurus; settings: cattle
Summary of the method: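 BAE cells incubated 2 h with 50 μM arsenical with or without 5 μM Reversan; cellular arsenic by inductively coupled plasma spectrometry, expressed as % increase in accumulation; triplicates, two experiments.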

[2] = Antiproliferative activity against MDCK2 cells after 72 hrs by MTT assay; type: functional, cell-based; settings: Canis lupus familiaris, MDCK-II
Summary of the method: (§1)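 Cells seeded in 96-well plates, attached overnight at 37 °C, 5% CO2, then cultured 72 h in medium with 10% fetal calf serum plus compound. Viability by MTT, formazan dissolved in DMSO, absorbance 550 nm; expressed as % of untreated control; IC50 = concentration inhibiting proliferation by 50%.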

HCT-116 = assay: Antiproliferative activity against human HCT116 cells after 72 hrs by MTT assay; type: functional, cell-based; settings: HCT-116, 72 h; summary of the method: as §1
HT-1080 = assay: Antiproliferative activity against human HT1080 cells after 72 hrs by MTT assay; type: functional, cell-based; settings: HT-1080, 72 h; summary of the method: as §1
[3] = (§2) Antiproliferative activity against BAEC after 72 hrs by MTT assay; type: functional, Bos taurus; summary of the method: as §1
MCF7 = assay: Antiproliferative activity against human MCF7 cells after 72 hrs by MTT assay; type: functional, cell-based; settings: MCF7, 72 h; summary of the method: as §1
K562 = assay: Antiproliferative activity against human K562 cells after 72 hrs by MTT assay; type: functional, cell-based; settings: K562, 72 h; summary of the method: as §1
BXPC-3 [4] = assay: Antiproliferative activity against human BxPC3 cells after 72 hrs by MTT assay; type: functional, cell-based; settings: BXPC-3, 72 h; summary of the method: as §1
[5] = system: Lewis lung carcinoma cell line; assay: Antiproliferative activity against mouse LLC cells after 72 hrs by MTT assay; type: functional, cell-based; summary of the method: as §1
PANC-1 = assay: Antiproliferative activity against human PANC1 cells after 72 hrs by MTT assay; type: functional, cell-based; settings: PANC-1, 72 h; summary of the method: as §1
[6] = Antiproliferative activity against HMEC1 cells after 72 hrs by MTT assay; type: functional, cell-based; settings: Homo sapiens, HMEC-1, 72 h; summary of the method: as §1
[7] = Antiproliferative activity against mouse bEND.3 cells after 72 hrs by MTT assay; type: functional, cell-based; settings: BEND3, 72 h; summary of the method: as §1
BXPC-3 [8] = assay: Antitumor activity against human BxPC3 cells xenografted in BALB/c mouse assessed as tumor doubling time at 0.25 mg/kg/day, sc (Rvb= 9.4 +/- 1.4 days); type: functional; settings: route subcutaneous
[9] = Potency ratio, ratio of IC50 for 4-(N-(S-cysteinylglycylacetyl)amino)phenylarsonous acid to compound for BAEC after 24 hrs by MTT assay; type: functional, Bos taurus
[10] = Resistance index, ratio of IC50 for MDCK2 cells overexpressing MRP1 to IC50 for wild type MDCK2 cells; type: functional, Canis lupus familiaris
Summary of the method: (§3)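 Transfected MDCKII (MRP1-3), HEK293 (MRP4, MRP5) or MEF3.8 (MRP6, MDR1, BCRP) lines grown in DMEM with 10% calf serum; IC50 for proliferation arrest of each transfectant divided by IC50 of non-transfected parental cells.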

[11] = Potency ratio, ratio of IC50 for 4-(N-(S-Glutathionylacetyl)amino)phenylarsonous acid to compound for BAEC after 24 hrs by MTT assay; type: functional, Bos taurus
BXPC-3 [12] = assay: Potency ratio, ratio of antitumor activity of 4-(N-(S-Glutathionylacetyl)amino)phenylarsonous acid to compound antitumor activity against human BxPC3 cells xenografted in BALB/c; type: functional
[13] = Antiproliferative activity against BAEC after 72 hrs by MTT assay in presence of 3 uM MRP1/2 inhibitor Reversan and 20 uM gamma-glutamyl cysteine synthase inhibitor buthionine sulfoximine; type: functional, cell-based; settings: Bos taurus
[14] = Antiproliferative activity against BAEC after 72 hrs by MTT assay in presence of 3 uM MRP1/2 inhibitor Reversan; type: functional, cell-based; settings: Bos taurus
[15] = Potency ratio, ratio of IC50 for 4-(N-(S-cysteinylacetyl)amino)phenylarsonous acid to compound for BAEC after 24 hrs by MTT assay; type: functional, Bos taurus
[16] = Resistance index, ratio of IC50 for MDCK2 cells overexpressing MRP2 to IC50 for wild type MDCK2 cells; type: functional, Canis lupus familiaris; summary of the method: as §3
BXPC-3 [17] = assay: Antitumor activity against human BxPC3 cells xenografted in BALB/c mouse assessed as tumor doubling time at 0.5 mg/kg/day, sc (Rvb= 9.4 +/- 1.4 days); type: functional; settings: route subcutaneous
[18] = Reduction of cell viability in BAEC after 48 hrs by propidium iodide staining; type: functional, cell-based; settings: Bos taurus
BXPC-3 [19] = assay: Antiangiogenic activity against human BxPC3 cells xenografted in BALB/c mouse assessed as reduction of tumor blood vessel density at 0.25 mg/kg/day, sc dosed for 18 days; type: functional, organism-based
Summary of the method: (§4)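 Female 7-9 week Balb C nude mice given 3 × 10^6 BxPC-3 cells s.c. in proximal midline; at ~50 mm3, randomized and given s.c. flank micro-osmotic pumps (vehicle or 0.25 mg/kg/day) for 18 days. Excised tumors formalin-fixed, paraffin sections immunostained for CD31 (microvessels counted in five hot spots) or PCNA (positive cells per 100 tumor cells, three fields); one-way ANOVA.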

HEK293 [20] = assay: Resistance index, ratio of IC50 for HEK293 cells overexpressing MRP5 to IC50 for wild type HEK293 cells; type: functional, Homo sapiens; summary of the method: as §3
[21] = Potency ratio, ratio of IC50 for 4-(N-(S-Glutathionylacetyl)amino)phenylarsonous acid to compound for BAEC after 48 hrs by propidium iodide staining; type: functional, Bos taurus
BXPC-3 [22] = assay: Antitumor activity against human BxPC3 cells xenografted in BALB/c mouse assessed as reduction of tumor proliferative index at 0.25 mg/kg/day, sc dosed for 18 days; type: functional, organism-based; summary of the method: as §4
BAEC [23] = assay: Antiproliferative activity against MRP1/2 inhibitor Reversan pretreated BAEC at 0.3 uM after 72 hrs by MTT assay; type: functional, cell-based; settings: Bos taurus
Summary of the method: (§5)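 BAE cells pretreated 30 min with 15 μM MK571 or 2 μM Reversan, then incubated with 0.3 μM compound for 72 h; viability by MTT as % of control; mean ± SD of triplicates.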

Mus musculus [24] = assay: Toxicity in human BxPC3 cells xenografted BALB/c mouse at 0.25 mg/kg/day, sc for 28 days; type: organism-based, BXPC-3; design: route subcutaneous; settings: in vivo, 672 h
Summary of the method: (§6)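 Female Balb C nude mice bearing s.c. BxPC-3 tumors given compound via 28-day s.c. flank micro-osmotic pumps; animal weight measured every 2 or 3 days and signs of toxicity observed.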

HEK293 [25] = assay: Resistance index, ratio of IC50 for HEK293 cells overexpressing MRP4 to IC50 for wild type HEK293 cells; type: functional, Homo sapiens; summary of the method: as §3
HEK293 [26] = assay: Resistance index, ratio of IC50 for mouse MEF3.8 cells overexpressing MDR1 to IC50 for wild type […]; type: functional
[27] = Resistance index, ratio of IC50 for MDCK2 cells overexpressing MRP3 to IC50 for wild type MDCK2 cells; type: functional, Canis lupus familiaris; summary of the method: as §3
[28] = Antiproliferative activity against BAEC after 72 hrs by MTT assay in presence of 100 uM gamma-glutamyl cysteine synthase inhibitor buthionine sulfoximine; type: functional, Bos taurus
[29] = Drug accumulation in BAEC assessed as accumulation rate up to 4 hrs by inductively coupled plasma spectrometry relative to 4-(N-(S-Glutathionylacetyl)amino)phenylarsonous acid; type: ADME, Bos taurus; settings: cattle
Summary of the method: (§7)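 BAE cells seeded in 6-well plates, attached overnight, fresh medium, then 50 μM arsenical for up to 4 h; cytosolic arsenic by inductively coupled plasma spectrometry; accumulation rate (pmol As per 10^6 cells per min) from linear least-squares fit; triplicates.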

[30] = Drug accumulation in BAEC assessed as accumulation rate up to 4 hrs by inductively coupled plasma spectrometry relative to 4-(N-(S-cysteinylglycylacetyl)amino)phenylarsonous acid; type: ADME, Bos taurus; settings: cattle; summary of the method: as §7
BAEC [31] = assay: as §2; type: functional; settings: Bos taurus; summary of the method: as §1
BAEC [32] = assay: Antiproliferative activity against MRP1/2 inhibitor MK571 pretreated BAEC at 0.3 uM after 72 hrs by MTT assay; type: functional; settings: Bos taurus; summary of the method: as §5
[33] = Antiproliferative activity against BAEC after 72 hrs by MTT assay in presence of 20 uM gamma-glutamyl cysteine synthase inhibitor buthionine sulfoximine; type: functional, cell-based; settings: Bos taurus
BXPC-3 [34] = assay: Antitumor activity against human BxPC3 cells xenografted in BALB/c mouse assessed as tumor doubling time at 5 mg/kg/day, sc dosed for 18 days; type: functional, organism-based
BAEC [35] = assay: Antiproliferative activity against OATP inhibitor DIDS pretreated BAEC at 3 uM after 24 hrs by MTT assay; type: functional, cell-based; settings: Bos taurus
Summary of the method: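 BAE cells untreated or pretreated 30 min with 500 μM DIDS, then 3 μM compound for 24 h; viability by MTT, % of control; triplicates, two experiments.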

HEK293 [36] = assay: Resistance index, ratio of IC50 for mouse MEF3.8 cells overexpressing MRP6 to IC50 for wild type […]; type: functional
HEK293 [37] = assay: Resistance index, ratio of IC50 for mouse MEF3.8 cells overexpressing BCRP to IC50 for wild type […]; type: functional
Mus musculus [38] = assay: Toxicity in human BxPC3 cells xenografted BALB/c mouse at 0.5 mg/kg/day, sc for 28 days; type: organism-based, BXPC-3; design: route subcutaneous; settings: in vivo, 672 h; summary of the method: as §6
[39] = Drug accumulation in BAEC assessed as accumulation rate up to 4 hrs by inductively coupled plasma spectrometry relative to 4-(N-(S-cysteinylacetyl)amino)phenylarsonous acid; type: ADME, Bos taurus; settings: cattle; summary of the method: as §7

SMILES: N[C@H](CSCC(=O)Nc1ccc([As](O)O)cc1)C(=O)O
- Drug uptake [1]: 114%

SMILES: N[C@@H](CCC(=O)N[C@@H](CSCC(=O)Nc1ccc([As](O)O)cc1)C(=O)NCC(=O)O)C(=O)O
- pIC50 [2]: 4.89
- pIC50 (HCT-116): 4.37
- pIC50 (HT-1080): 4.60
- pIC50 ([3]; Bos taurus, BAEC, 72 h): 5.00
- pIC50 (MCF7): 4.29
- pIC50 (K562): 4.85
- pIC50 (BXPC-3 [4]): 3.57
- pIC50 [5]: 4.39
- pIC50 (PANC-1): 4.37
- pIC50 [6]: 4.64
- pIC50 [7]: 4.38

SMILES: N[C@H](CSCC(=O)Nc1ccc([As](O)O)cc1)C(=O)NCC(=O)O
- Drug uptake [1]: 197%

SMILES: CC(C)(SCC(=O)Nc1ccc([As](O)O)cc1)[C@@H](N)C(=O)O
- Drug uptake [1]: 52%
- Activity (BXPC-3 [8]): 15.6 days
- Ratio IC50 [9]: 8
- pIC50 [2]: 5.62
- Ratio IC50 [10]: 3.7
- Ratio IC50 [11]: 44
- Ratio IC50 (BXPC-3 [12]): 20
- pIC50 [13]: 7.70
- pIC50 [14]: 6.89
- Ratio IC50 [15]: 6
- Ratio IC50 [16]: 4.6
- Activity (BXPC-3 [17]): 13.8 days
- pIC50 [18]: 5.46
- Activity (BXPC-3 [19]): Active
- Ratio IC50 (HEK293 [20]): 0.4
- Ratio IC50 [21]: 21
- Activity (BXPC-3 [22]): Active
- pIC50 (HCT-116): 5.23
- Activity (BAEC [23]): Active
- Activity (Mus musculus [24]): Non-toxic
- Ratio IC50 (HEK293 [25]): 0.5
- pIC50 (HT-1080): 5.39
- Ratio IC50 (HEK293 [26]): 1.2
- Ratio IC50 [27]: 0.8
- Activity [28]: 16 nM
- fold change (FC) [29]: 85
- fold change (FC) [30]: 9
- Activity [3]: 440 nM
- Activity (BAEC [31]): inactive
- Activity (BAEC [32]): Active
- pIC50 [33]: 7.15
- pIC50 (MCF7): 5.03
- pIC50 (K562): 5.74
- Activity (BXPC-3 [34]): Active
- Activity (BAEC [35]): inactive
- Ratio IC50 (HEK293 [36]): 1.3
- pIC50 (BXPC-3 [4]): 4.68
- Ratio IC50 (HEK293 [37]): 1.1
- Activity (Mus musculus [38]): Non-toxic
- pIC50 [5]: 5.28
- fold change (FC) [39]: 10
- pIC50 (PANC-1): 5.19
- pIC50 [6]: 5.70
- pIC50 [7]: 5.60
